How the values were obtained:
[1] = target: T1, 1-acyl-sn-glycerol-3-phosphate acyltransferase beta (Homo sapiens, UniProt O15120); test: Inhibitory activity against Lysophosphatidic acid acyltransferase-beta expressed in Sf9 insect cell membranes
T1 sequence (O15120 whole entry): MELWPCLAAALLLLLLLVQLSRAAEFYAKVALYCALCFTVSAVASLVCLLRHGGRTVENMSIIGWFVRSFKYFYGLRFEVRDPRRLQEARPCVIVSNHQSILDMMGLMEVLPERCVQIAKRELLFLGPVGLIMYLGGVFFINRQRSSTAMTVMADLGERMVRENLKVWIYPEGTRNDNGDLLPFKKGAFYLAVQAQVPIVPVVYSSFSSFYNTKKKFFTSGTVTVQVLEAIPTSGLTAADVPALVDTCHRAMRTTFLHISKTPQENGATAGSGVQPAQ
Procedure, shortened: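 LPAAT-β overexpressed in Sf9 insect cell membranes. Enzyme activity read colorimetrically with DTNB (5,5'-dithiobis(2-nitrobenzoic acid)).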

[2] = tested on: DU-145; test: In vitro inhibitory activity against DU 145 cell line proliferation; format: functional, cell-based; conditions: Homo sapiens
Procedure, shortened: (§1)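 Cell proliferation measured with a CyQuant fluorescent DNA-dye kit, following the method of an earlier report.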

[3] = tested on: K562; test: In vitro inhibitory activity against K-562 cell line proliferation; format: functional, cell-based; conditions: Homo sapiens; procedure, shortened: as §1
[4] = tested on: Lewis lung carcinoma cell line; test: In vitro inhibitory activity against murine Lewis lung tumor LL2 cell line; format: functional, cell-based; conditions: Mus musculus
[5] = tested on: Mus musculus; test: Tumor growth delay against Lewis lung tumor LL2 cell line at 100 mg/kg q1d*4 intravenously in mice; conditions: route intravenous
[6] = target: T2, 1-acyl-sn-glycerol-3-phosphate acyltransferase alpha (Homo sapiens) (UniProt Q99943); test: Inhibitory activity against lysophosphatidic acid acyltransferase-alpha at 40 uM concentration
T2 sequence (whole entry): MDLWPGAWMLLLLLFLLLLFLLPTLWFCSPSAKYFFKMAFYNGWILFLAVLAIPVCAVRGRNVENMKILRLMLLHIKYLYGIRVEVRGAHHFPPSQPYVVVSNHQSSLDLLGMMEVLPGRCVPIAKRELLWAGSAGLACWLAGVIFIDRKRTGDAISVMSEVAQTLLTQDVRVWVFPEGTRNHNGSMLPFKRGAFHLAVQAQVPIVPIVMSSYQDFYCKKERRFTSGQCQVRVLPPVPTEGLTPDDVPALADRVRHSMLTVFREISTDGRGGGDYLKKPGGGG
Procedure, shortened: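 LPAAT-α overexpressed in Sf9 insect cell membranes in the same way. Activity read colorimetrically with DTNB. Inhibition recorded at 40 μM.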

Compound	IC50 [1]	IC50 [2]	IC50 [3]	IC50 [4]	TGD [5]	inhibition [6]
CCOc1ccc(Br)cc1-c1cc(Nc2ccc(B(O)O)cc2)nc(N)n1	91 nM	500 nM	200 nM	–	–	–
CCOc1ccc(Cl)cc1-c1cc(Nc2ccc3c[nH]nc3c2)nc(N)n1	–	200 nM	< 100 nM	–	–	–
CCOc1ccc(Cl)cc1-c1cc(Nc2cccc([N+](=O)[O-])c2)nc(N)n1	640 nM	> 1000 nM	450 nM	–	–	–
Cc1ccc(Cl)cc1-c1cc(Nc2ccc(Cl)cc2)nc(N)n1	22 nM	120 nM	60 nM	–	–	–
Nc1nc(Nc2ccc(Cl)cc2)cc(-c2cc(Br)ccc2O)n1	–	> 1000 nM	> 1000 nM	–	–	–
Cc1ccc(Cl)cc1-c1cc(Nc2ccc(Br)cc2)nc(N)n1	–	130 nM	60 nM	–	–	–
CCOc1ccc(Br)cc1-c1cc(Nc2ccc(/C(C)=N\OC)cc2)nc(N)n1	970 nM	> 1000 nM	> 1000 nM	–	–	–
CCOc1ccc(Cl)cc1-c1cc(Nc2ccc([N+](=O)[O-])cc2)nc(N)n1	–	350 nM	180 nM	–	–	–
COc1ccc(Cl)cc1-c1cc(Nc2ccc(Br)cc2)nc(N)n1	28 nM	250 nM	150 nM	–	–	–
CCOc1ccc(Br)cc1-c1cc(Nc2ccc(C(=O)NO)cc2)nc(N)n1	–	> 1000 nM	700 nM	–	–	–
CCOc1ccc(Br)cc1-c1cc(Nc2ccc(C#N)cc2)nc(N)n1	17 nM	400 nM	70 nM	–	–	–
COc1ccc(Cl)cc1-c1nc(N)cc(Nc2ccc(Cl)cc2)n1	7000 nM	5000 nM	750 nM	–	–	–
COc1ccc(Cl)cc1-c1cc(Nc2ccc3c[nH]nc3c2)nc(N)n1	–	1000 nM	250 nM	–	–	–
Cc1ccc(O)cc1-c1cc(Nc2ccc(Cl)cc2)nc(N)n1	8300 nM	–	–	–	–	–
Nc1nc(Nc2ccc(Cl)cc2)cc(-c2cc(Cl)ccc2Cl)n1	–	190 nM	< 100 nM	–	–	–
COc1ccc(Cl)cc1-c1nc(N)cc(Nc2ccc(Br)cc2)n1	–	800 nM	150 nM	–	–	–
COc1ccc(Cl)cc1-c1cc(N)nc(Nc2ccc(Br)cc2)n1	2300 nM	> 10000 nM	3000 nM	–	–	–
CCOc1ccc(Br)cc1-c1cc(Nc2ccc(C(C)=O)cc2)nc(N)n1	–	90 nM	50 nM	–	–	–
Cc1ccc(Br)cc1-c1cc(Nc2ccc(Cl)cc2)nc(N)n1	–	100 nM	70 nM	–	–	–
COc1ccc(Cl)cc1-c1cc(Nc2ccc(Cl)cc2)nc(N)n1	–	500 nM	150 nM	–	–	–
CCOc1ccc(Br)cc1-c1cc(Nc2ccc(CC(=O)NO)cc2)nc(N)n1	400 nM	> 1000 nM	> 1000 nM	–	–	–

Compound	IC50 [1]	IC50 [2]	IC50 [3]	IC50 [4]	TGD [5]	inhibition [6]
Cc1ccc(Br)cc1-c1cc(Nc2ccc(Br)cc2)nc(N)n1	–	110 nM	70 nM	–	–	–
COc1ccc(Cl)cc1-c1cc(N)nc(Nc2ccc3c[nH]nc3c2)n1	–	> 10000 nM	> 10000 nM	–	–	–
Nc1nc(Nc2ccc(Cl)cc2)cc(-c2cc(Cl)ccc2O)n1	10000 nM	–	–	–	–	–
CCOc1ccc(Cl)cc1-c1cc(Nc2ccc(CC(=O)O)cc2)nc(N)n1	580 nM	> 1000 nM	> 1000 nM	–	–	–
CCOc1ccc(Cl)cc1-c1cc(Nc2ccc(CCO)cc2)nc(N)n1	–	70 nM	< 50 nM	–	–	–
CCOc1ccc(Br)cc1-c1cc(Nc2ccccc2)nc(N)n1	120 nM	> 1000 nM	260 nM	–	–	–
Cc1ccc(F)cc1-c1cc(Nc2ccc(Cl)cc2)nc(N)n1	150 nM	> 1000 nM	250 nM	–	–	–
CCOc1ccc(Cl)cc1-c1cc(Nc2ccc(CO)cc2)nc(N)n1	–	40 nM	< 12 nM	–	–	–
COc1ccc(Cl)cc1-c1nc(N)cc(Nc2ccc3c[nH]nc3c2)n1	–	> 10000 nM	5500 nM	–	–	–
CCOc1ccc(Br)cc1-c1cc(Nc2ccc(C(=O)O)cc2)nc(N)n1	2700 nM	–	–	–	–	–
CCOc1ccc(Br)cc1-c1cc(Nc2cccc(C#N)c2)nc(N)n1	720 nM	> 1000 nM	350 nM	–	–	–
CCOc1ccc(Br)cc1-c1cc(Nc2ccc(/C(C)=N\O)cc2)nc(N)n1	84 nM	< 50 nM	< 50 nM	–	–	–
Cc1ccc(Cl)cc1-c1cc(Nc2cccc(Br)c2)nc(N)n1	610 nM	400 nM	200 nM	–	–	–
CCOc1ccc(Br)cc1-c1cc(Nc2ccc(C(=N)N)cc2)nc(N)n1	> 5000 nM	–	–	–	–	–
COc1ccc(Cl)cc1-c1cc(N)nc(Nc2ccc(Cl)cc2)n1	7000 nM	> 10000 nM	3000 nM	–	–	–
CCOc1ccc(Br)cc1-c1cc(Nc2ccc(CC(=O)O)cc2)nc(N)n1	210 nM	> 1000 nM	> 1000 nM	–	–	–
CCOc1ccc(Cl)cc1-c1cc(Nc2ccc(Cl)cc2)nc(N)n1	–	70 nM	< 12 nM	–	–	–
Cc1ccc(Cl)cc1-c1cc(Nc2ccc(C(F)(F)F)cc2)nc(N)n1	140 nM	230 nM	140 nM	160 nM	6 days	–
CCOc1ccc(Cl)cc1-c1cc(Nc2ccc(CCCO)cc2)nc(N)n1	–	> 1000 nM	> 1000 nM	–	–	–
CCOc1ccc(Br)cc1-c1cc(Nc2ccc(C(N)=O)cc2)nc(N)n1	750 nM	–	–	–	–	–
CCOc1ccc(Br)cc1-c1cc(Nc2ccc(Cl)cc2)nc(N)n1	16 nM	80 nM	50 nM	–	–	50%

— ChEMBL document CHEMBL1147572, “Synthesis, SAR, and antitumor properties of diamino-C,N-diarylpyrimidine positional isomers: inhibitors of lysophosphatidic acid acyltransferase-beta” (Bioorg Med Chem Lett, 2004)
